Legend:
[1] = test system: Acinetobacter baumannii; test: Antimicrobial activity against Acinetobacter baumannii isolate 4 at pH 7.2; type: functional
Outline: (§1)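 Agar dilution MIC on Mueller-Hinton agar. For the acidic condition, HCl was added to bring the agar to pH 5.8 before pouring the antibiotic plates, and the pH was checked after the agar set. The standard condition was pH 7.2. Both drugs' plates were made the same day from fresh medium, and MICs were read at the same time.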

[2] = test system: Acinetobacter baumannii; test: Antimicrobial activity against Acinetobacter baumannii isolate 8 at pH 7.2; type: functional
Outline: (§2)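 Agar dilution MIC on Mueller-Hinton agar under standard conditions (pH 7.2). Antibiotic-containing plates were made the same day from freshly prepared medium. Agar pH was checked after solidifying. Both fluoroquinolones were tested simultaneously against A. baumannii isolates with characterized gyrA/parC genes. MICs are in μg/ml.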

[3] = test system: Acinetobacter baumannii; test: Antimicrobial activity against Acinetobacter baumannii isolate 13 at pH 7.2; type: functional
Outline: (§3)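 MIC by agar dilution on Mueller-Hinton agar under standard conditions (pH 7.2), against isolates with characterized gyrA/parC genes. Agar pH was checked after solidifying. Plates for both drugs were prepared the same day from freshly made media, and MICs were determined simultaneously with the pH 5.8 set.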

[4] = test system: Acinetobacter baumannii; test: Antimicrobial activity against Acinetobacter baumannii isolate 20 harboring GyrA Ser83-Leu mutation at pH 7.2; type: functional; outline: as §3
[5] = test system: Acinetobacter baumannii; test: Antimicrobial activity against Acinetobacter baumannii isolate 23 harboring GyrA Glu87-Gly mutation at pH 7.2; type: functional; outline: as §3
[6] = test system: Acinetobacter baumannii; test: Antimicrobial activity against Acinetobacter baumannii isolate 24 harboring GyrA Ser83-Leu mutation at pH 7.2; type: functional; outline: as §3
[7] = test system: Acinetobacter baumannii; test: Antimicrobial activity against Acinetobacter baumannii isolate 25 harboring GyrA Ser83-Leu mutation at pH 7.2; type: functional; outline: as §3
[8] = test system: Acinetobacter baumannii; test: Antimicrobial activity against Acinetobacter baumannii isolate 30 harboring GyrA Ser83-Leu mutation at pH 7.2; type: functional; outline: as §3
[9] = test system: Acinetobacter baumannii; test: Antimicrobial activity against Acinetobacter baumannii isolate 33 harboring GyrA Ser83-Leu mutation at pH 7.2; type: functional; outline: as §1
[10] = test system: Acinetobacter baumannii; test: Antimicrobial activity against Acinetobacter baumannii isolate 39 harboring GyrA Ser83-Leu mutation at pH 7.2; type: functional; outline: as §1
[11] = test system: Acinetobacter baumannii; test: Antimicrobial activity against Acinetobacter baumannii isolate 40 harboring GyrA Ser83-Leu mutation at pH 7.2; type: functional; outline: as §1
[12] = test system: Acinetobacter baumannii; test: Antimicrobial activity against Acinetobacter baumannii isolate 52 harboring GyrA Ser83-Leu and ParC Ser80-Leu mutation at pH 7.2; type: functional; outline: as §1
[13] = test system: Acinetobacter baumannii; test: Antimicrobial activity against Acinetobacter baumannii isolate 53 harboring GyrA Ser83-Leu and ParC Ser80-Leu mutation at pH 7.2; type: functional; outline: as §1
[14] = test system: Acinetobacter baumannii; test: Antimicrobial activity against Acinetobacter baumannii isolate 54 harboring GyrA Ser83-Leu and ParC Ser80-Leu mutation at pH 7.2; type: functional; outline: as §1
[15] = test system: Acinetobacter baumannii; test: Antimicrobial activity against Acinetobacter baumannii isolate 55 harboring GyrA Ser83-Leu and ParC Ser80-Leu mutation at pH 7.2; type: functional; outline: as §2
[16] = test system: Acinetobacter baumannii; test: Antimicrobial activity against Acinetobacter baumannii isolate 59 harboring GyrA Ser83-Leu and ParC Glu84-Lys mutation at pH 7.2; type: functional; outline: as §2
[17] = test system: Acinetobacter baumannii; test: Antimicrobial activity against Acinetobacter baumannii isolate 60 harboring GyrA Ser83-Leu and ParC Ser80-Leu mutation at pH 7.2; type: functional; outline: as §2
[18] = test system: Acinetobacter baumannii; test: Antimicrobial activity against Acinetobacter baumannii isolate 61 harboring GyrA Ser83-Leu and ParC Ser80-Leu mutation at pH 7.2; type: functional; outline: as §2
[19] = test system: Acinetobacter baumannii; test: Antimicrobial activity against Acinetobacter baumannii isolate 63 harboring GyrA Ser83-Leu and ParC Glu84-Lys mutation at pH 7.2; type: functional; outline: as §2
[20] = test system: Acinetobacter baumannii; test: Antimicrobial activity against Acinetobacter baumannii isolate 65 harboring GyrA Ser83-Leu and ParC Ser80-Leu mutation at pH 7.2; type: functional; outline: as §2
[21] = test system: Acinetobacter baumannii; test: Antimicrobial activity against Acinetobacter baumannii isolate 7 at pH 5.8; type: functional
Outline: (§4)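 Agar dilution MIC on Mueller-Hinton agar acidified to pH 5.8 with HCl before the antibiotic-containing plates were poured. Agar pH was checked after solidifying. Plates were made the same day from fresh medium. Both fluoroquinolones were tested simultaneously against A. baumannii isolates with characterized gyrA/parC genes. MICs are in μg/ml.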

[22] = test system: Acinetobacter baumannii; test: Antimicrobial activity against Acinetobacter baumannii isolate 16 at pH 5.8; type: functional
Outline: (§5)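 MIC by agar dilution on Mueller-Hinton agar acidified to pH 5.8 with HCl before antibiotic-containing plates were poured. Agar pH was rechecked once the agar had solidified. Isolates had characterized gyrA/parC genes. Plates for both drugs were made the same day from fresh media, and MICs were read in parallel with the standard-pH set.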

[23] = test system: Acinetobacter baumannii; test: Antimicrobial activity against Acinetobacter baumannii isolate 17 at pH 5.8; type: functional; outline: as §5
[24] = test system: Acinetobacter baumannii; test: Antimicrobial activity against Acinetobacter baumannii isolate 19 harboring GyrA Ser83-Leu mutation at pH 5.8; type: functional; outline: as §5
[25] = test system: Acinetobacter baumannii; test: Antimicrobial activity against Acinetobacter baumannii isolate 24 harboring GyrA Ser83-Leu mutation at pH 5.8; type: functional; outline: as §5
[26] = test system: Acinetobacter baumannii; test: Antimicrobial activity against Acinetobacter baumannii isolate 26 harboring GyrA Ser83-Leu mutation at pH 5.8; type: functional; outline: as §5
[27] = test system: Acinetobacter baumannii; test: Antimicrobial activity against Acinetobacter baumannii isolate 27 harboring GyrA Ser83-Leu mutation at pH 5.8; type: functional; outline: as §5
[28] = test system: Acinetobacter baumannii; test: Antimicrobial activity against Acinetobacter baumannii isolate 31 harboring GyrA Ser83-Leu mutation at pH 5.8; type: functional; outline: as §5
[29] = test system: Acinetobacter baumannii; test: Antimicrobial activity against Acinetobacter baumannii isolate 34 harboring GyrA Ser83-Leu mutation at pH 5.8; type: functional; outline: as §1
[30] = test system: Acinetobacter baumannii; test: Antimicrobial activity against Acinetobacter baumannii isolate 41 harboring GyrA Ser83-Leu mutation at pH 5.8; type: functional; outline: as §1
[31] = test system: Acinetobacter baumannii; test: Antimicrobial activity against Acinetobacter baumannii isolate 49 harboring GyrA Ser83-Leu and ParC Ser80-Leu mutation at pH 5.8; type: functional; outline: as §1
[32] = test system: Acinetobacter baumannii; test: Antimicrobial activity against Acinetobacter baumannii isolate 50 harboring GyrA Ser83-Leu and ParC Ser80-Leu mutation at pH 5.8; type: functional; outline: as §1
[33] = test system: Acinetobacter baumannii; test: Antimicrobial activity against Acinetobacter baumannii isolate 57 harboring GyrA Ser83-Leu and ParC Ser80-Phe mutation at pH 5.8; type: functional; outline: as §4
[34] = test system: Acinetobacter baumannii; test: Antimicrobial activity against Acinetobacter baumannii isolate 58 harboring GyrA Ser83-Leu and ParC Ser80-Leu mutation at pH 5.8; type: functional; outline: as §4
[35] = test system: Acinetobacter baumannii; test: Antimicrobial activity against Acinetobacter baumannii isolate 64 harboring GyrA Ser83-Leu and ParC Ser80-Leu mutation at pH 5.8; type: functional; outline: as §4
[36] = test system: Acinetobacter baumannii; test: Antimicrobial activity against Acinetobacter baumannii isolate 65 harboring GyrA Ser83-Leu and ParC Ser80-Leu mutation at pH 5.8; type: functional; outline: as §4
[37] = test system: Acinetobacter baumannii; test: Antimicrobial activity against adeB overexpressing Acinetobacter baumannii isolate 67 harboring GyrA Ser83-Leu and ParC Ser80-Leu mutation at pH 5.8; type: functional; outline: as §4
[38] = test system: Acinetobacter baumannii; test: Antimicrobial activity against Acinetobacter baumannii isolate 33 harboring GyrA Ser83-Leu mutation at pH 5.8; type: functional; outline: as §1
[39] = test system: Acinetobacter baumannii; test: Antimicrobial activity against Acinetobacter baumannii isolate 60 harboring GyrA Ser83-Leu and ParC Ser80-Leu mutation at pH 5.8

Measured: MIC

N#Cc1c(N2C[C@@H]3NCCO[C@H]3C2)c(F)cc2c(=O)c(C(=O)O)cn(C3CC3)c12 [FINAFLOXACIN]
4 µg/mL: [32] | [33] | [34] | [35] | [37]
64 µg/mL: [16] | [17] | [18] | [19] | [20]
0.06 µg/mL: [21]
0.25 µg/mL: [1] | [2]
32 µg/mL: [12] | [13] | [14] | [15]
8 µg/mL: [5] | [8] | [36] | [39]
0.12 µg/mL: [22] | [23] | [24]
1 µg/mL: [3] | [4] | [27] | [28] | [38]
16 µg/mL: [6] | [7] | [9] | [10] | [11]
2 µg/mL: all other assays above
